Data as given in ChEMBL document CHEMBL1147832, “Flexible synthesis and biological evaluation of novel 5-deoxyadenophorine analogues” (Bioorg Med Chem Lett, 2006).

Assays:
[1] = Inhibition of yeast alpha glucosidase; design: species or system Saccharomyces cerevisiae
Alpha-galactosidase = Alpha-galactosidase (Coffea arabica, UniProt Q5DUH8); test: Inhibition of green coffee alpha galactosidase
[2] = molecular target: T1, Beta-galactosidase (Aspergillus niger) (UniProt P29853); test: Inhibition of Aspergillus beta galactosidase at 1 mM
T1 sequence (whole entry): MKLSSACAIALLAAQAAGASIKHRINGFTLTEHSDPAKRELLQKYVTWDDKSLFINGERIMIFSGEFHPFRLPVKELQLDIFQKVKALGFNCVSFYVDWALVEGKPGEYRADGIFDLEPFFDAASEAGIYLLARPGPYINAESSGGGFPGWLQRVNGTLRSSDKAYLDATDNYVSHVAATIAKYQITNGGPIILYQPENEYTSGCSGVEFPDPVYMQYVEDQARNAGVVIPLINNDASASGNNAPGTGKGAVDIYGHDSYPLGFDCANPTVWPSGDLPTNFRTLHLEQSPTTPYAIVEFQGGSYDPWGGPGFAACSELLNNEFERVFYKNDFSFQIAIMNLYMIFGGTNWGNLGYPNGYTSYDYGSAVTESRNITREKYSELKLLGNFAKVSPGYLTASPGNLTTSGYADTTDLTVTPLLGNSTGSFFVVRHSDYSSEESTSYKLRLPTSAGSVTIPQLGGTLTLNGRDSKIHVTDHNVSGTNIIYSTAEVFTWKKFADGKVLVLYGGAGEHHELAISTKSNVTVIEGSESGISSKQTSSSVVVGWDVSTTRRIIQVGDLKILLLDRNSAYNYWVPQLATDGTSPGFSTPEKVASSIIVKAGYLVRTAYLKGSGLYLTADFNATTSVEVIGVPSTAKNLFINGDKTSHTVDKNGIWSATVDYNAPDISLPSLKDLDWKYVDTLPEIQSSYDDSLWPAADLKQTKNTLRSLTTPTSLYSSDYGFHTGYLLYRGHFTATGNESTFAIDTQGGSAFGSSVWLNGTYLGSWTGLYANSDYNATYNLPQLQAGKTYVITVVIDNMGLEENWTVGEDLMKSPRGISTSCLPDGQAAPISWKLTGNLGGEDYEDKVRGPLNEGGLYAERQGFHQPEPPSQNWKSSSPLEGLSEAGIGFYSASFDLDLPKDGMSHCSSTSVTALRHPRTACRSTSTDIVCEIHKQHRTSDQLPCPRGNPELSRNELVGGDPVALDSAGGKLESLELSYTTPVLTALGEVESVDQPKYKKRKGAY
Outline: (§1)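 Commercial enzymes: yeast α-glucosidase, almond β-glucosidase, green coffee bean α-galactosidase, Aspergillus β-galactosidase. Each was run at its optimum pH and temperature with the matching p-nitrophenyl glycoside at a substrate concentration equal to the calculated Km. Inhibitor was at 1 mM final. Low-pH reactions were stopped with 400 mM Na2CO3. Released p-nitrophenol was read at 405 nm, giving % inhibition.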

Saccharomyces cerevisiae = test: Inhibition of yeast alpha glucosidase at 1 mM; outline: as §1
[3] = molecular target: Alpha-galactosidase (Coffea arabica) (UniProt Q5DUH8); test: Inhibition of green coffee alpha galactosidase at 1 mM; outline: as §1
Alpha-galactosidase (Coffea arabica), sequence (Q5DUH8 as listed by the source): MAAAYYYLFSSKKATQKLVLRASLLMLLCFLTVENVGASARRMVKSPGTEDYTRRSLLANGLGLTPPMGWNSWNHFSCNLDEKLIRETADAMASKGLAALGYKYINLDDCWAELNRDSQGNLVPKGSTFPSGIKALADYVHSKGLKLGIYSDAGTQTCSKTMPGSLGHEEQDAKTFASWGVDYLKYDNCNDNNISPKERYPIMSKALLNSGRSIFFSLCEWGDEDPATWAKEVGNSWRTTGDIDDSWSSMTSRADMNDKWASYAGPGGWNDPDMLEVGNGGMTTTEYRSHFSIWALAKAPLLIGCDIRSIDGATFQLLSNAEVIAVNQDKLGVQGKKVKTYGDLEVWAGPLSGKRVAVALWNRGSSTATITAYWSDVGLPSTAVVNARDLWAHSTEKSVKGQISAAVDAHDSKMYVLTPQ

[4] = molecular target: T2, Alpha-glucosidase-like (Oryza sativa Japonica Group) (UniProt A0A5S6RD55); test: Inhibition of rice alpha glucosidase at 1 mM
T2 sequence (whole entry): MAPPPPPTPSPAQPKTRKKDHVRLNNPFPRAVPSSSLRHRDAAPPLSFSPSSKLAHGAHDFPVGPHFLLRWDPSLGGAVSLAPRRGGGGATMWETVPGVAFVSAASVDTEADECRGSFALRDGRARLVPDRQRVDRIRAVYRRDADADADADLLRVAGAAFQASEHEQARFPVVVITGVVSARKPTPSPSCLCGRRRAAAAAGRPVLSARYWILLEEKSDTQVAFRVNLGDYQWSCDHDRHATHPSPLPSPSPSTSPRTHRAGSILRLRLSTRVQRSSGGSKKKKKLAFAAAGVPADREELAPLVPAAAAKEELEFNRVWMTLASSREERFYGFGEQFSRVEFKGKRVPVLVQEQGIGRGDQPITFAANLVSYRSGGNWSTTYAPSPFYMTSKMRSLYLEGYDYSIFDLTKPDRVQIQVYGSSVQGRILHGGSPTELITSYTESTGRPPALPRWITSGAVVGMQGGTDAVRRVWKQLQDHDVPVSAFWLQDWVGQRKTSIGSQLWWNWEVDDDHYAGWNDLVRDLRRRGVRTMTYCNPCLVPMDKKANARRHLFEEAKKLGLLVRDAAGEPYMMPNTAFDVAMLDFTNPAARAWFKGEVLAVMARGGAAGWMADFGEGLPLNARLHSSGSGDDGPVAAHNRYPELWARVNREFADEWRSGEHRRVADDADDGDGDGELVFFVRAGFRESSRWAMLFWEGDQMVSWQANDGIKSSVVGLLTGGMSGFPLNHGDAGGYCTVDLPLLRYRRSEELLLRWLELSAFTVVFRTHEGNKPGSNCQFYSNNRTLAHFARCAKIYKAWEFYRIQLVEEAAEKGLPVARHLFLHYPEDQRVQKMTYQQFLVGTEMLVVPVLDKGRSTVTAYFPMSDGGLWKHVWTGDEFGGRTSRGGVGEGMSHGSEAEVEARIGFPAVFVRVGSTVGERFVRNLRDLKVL

Beta-galactosidase = molecular target: T3, Beta-galactosidase (Bos taurus, UniProt Q58D55); test: Inhibition of bovine liver beta galactosidase
T3 sequence (Q58D55 whole entry): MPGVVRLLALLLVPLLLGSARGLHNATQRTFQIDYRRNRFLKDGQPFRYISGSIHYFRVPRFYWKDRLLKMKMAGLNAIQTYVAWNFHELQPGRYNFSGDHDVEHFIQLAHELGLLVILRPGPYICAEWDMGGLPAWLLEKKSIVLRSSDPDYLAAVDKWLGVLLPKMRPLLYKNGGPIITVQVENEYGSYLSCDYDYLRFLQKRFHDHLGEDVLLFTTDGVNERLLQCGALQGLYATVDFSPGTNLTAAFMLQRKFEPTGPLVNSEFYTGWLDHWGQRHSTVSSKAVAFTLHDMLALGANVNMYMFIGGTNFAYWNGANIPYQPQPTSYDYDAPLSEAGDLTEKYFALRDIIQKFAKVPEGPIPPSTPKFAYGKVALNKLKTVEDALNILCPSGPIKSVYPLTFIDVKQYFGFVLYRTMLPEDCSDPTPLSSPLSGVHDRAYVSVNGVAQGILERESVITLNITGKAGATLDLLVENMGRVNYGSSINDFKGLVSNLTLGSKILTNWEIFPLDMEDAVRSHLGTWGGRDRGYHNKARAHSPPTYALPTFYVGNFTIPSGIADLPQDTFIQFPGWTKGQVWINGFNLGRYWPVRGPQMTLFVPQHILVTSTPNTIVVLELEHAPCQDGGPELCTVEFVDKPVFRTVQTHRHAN

Alpha-galactosidase, sequence (Q5DUH8 whole entry): as the sequence (Q5DUH8 as listed by the source) above

SMILES	Ki [1]	Ki (Alpha-galactosidase)	inhibition [2]	inhibition (Saccharomyces cerevisiae)	inhibition [3]	IC50 (Alpha-galactosidase)	inhibition [4]	IC50 (Beta-galactosidase)
CCCCCCC[C@@H]1C[C@@H](O)[C@@H](O)[C@@H](CO)N1	154 µM	141 µM	< 40%					
CCCCCCC[C@@H]1C[C@H](O)[C@@H](O)[C@@H](CO)N1			< 40%	< 40%	< 40%			
CCC[C@@H]1C[C@H](O)[C@@H](O)[C@@H](CO)N1			< 40%	< 40%	< 40%			
CCCC[C@@H]1C[C@H](O)[C@@H](O)[C@@H](CO)N1			< 40%	< 40%	< 40%			
CC[C@@H]1C[C@@H](O)[C@@H](O)[C@@H](CO)N1	123 µM	721 µM	< 40%					
CC[C@@H]1C[C@H](O)[C@@H](O)[C@@H](CO)N1						6.4 µM	< 40%	34 µM
CCCCCCCCCCC[C@@H]1C[C@H](O)[C@@H](O)[C@@H](CO)N1	196 µM		< 40%		< 40%			
